Test results as given in ChEMBL document CHEMBL1154794, “Asterolaurins A-F, xenicane diterpenoids from the Taiwanese soft coral Asterospicularia laurae” (J Nat Prod, 2009).

Legend:
[1] = Antiinflammatory activity in human neutrophils assessed as inhibition of fMLP/cytochalasin B-induced elastase release after 5 mins; type: functional, cell-based; conditions: Neutrophil
In short: (§1)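 Neutrophils (6 × 10^5/mL) given MeO-Suc-Ala-Ala-Pro-Val-p-nitroanilide (100 µM) as substrate, equilibrated 2 min at 37 °C, then exposed to compound for 5 min. Stimulated with FMLP (100 nM)/CB (0.5 µg/mL). Absorbance at 405 nm followed continuously. Initial rate of elastase release expressed as percentage of the FMLP/CB-activated DMSO control. Genistein served as positive control.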

HepG2 = test: Cytotoxicity against human HepG2 cells by MTT assay; type: functional, cell-based
In short: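 Human liver carcinoma HepG2 cells, viability read by MTT assay. Camptothecin served as positive control.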

[2] = Antiinflammatory activity in human neutrophils assessed as inhibition of fMLP/cytochalasin B-induced elastase release at 10 ug/ml after 5 mins; type: functional; conditions: Neutrophil; in short: as §1
[3] = Antiinflammatory activity in human neutrophils assessed as inhibition of fMLP/cytochalasin B-induced superoxide anion generation at 10 ug/ml after 5 mins by spectrophotometry; type: functional; conditions: Neutrophil
In short: (§2)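 Neutrophils isolated by dextran sedimentation and Ficoll centrifugation. Cells supplemented with ferricytochrome c (0.5 mg/mL) and Ca2+ (1 mM), equilibrated 2 min at 37 °C, then given compound for 5 min. CB (1 µg/mL) added 3 min before FMLP (100 nM) activation for 10 min. Superoxide dismutase-inhibitable ferricytochrome c reduction followed continuously at 550 nm with stirring.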

[4] = Antiinflammatory activity in human neutrophils assessed as inhibition of fMLP/cytochalasin B-induced superoxide anion generation after 5 mins by spectrophotometry; type: functional, cell-based; conditions: Neutrophil; in short: as §2

SMILES | IC50 [1] | IC50 (HepG2) | inhibition at 10 µg/mL [2] | inhibition at 10 µg/mL [3] | IC50 [4]
C=C1C[C@@H](O)[C@@H]2O[C@@]2(C)CC[C@@H]2C([C@@H](OC(C)=O)[C@H](C=C(C)C)OC(C)=O)=CO[C@H](OC(C)=O)[C@@H]12 [ASTEROLAURIN A] | 40 µM | 8.9 µM |  |  | 
C=C1C[C@@H](OC(C)=O)/C=C(\C)CC[C@@H]2/C(=C\[C@H](O)C=C(C)C)C(=O)OC[C@@H]12 |  | > 40 µM | 13% | 9% | 
C=C1C[C@@H](OC(C)=O)/C=C(\COC(C)=O)CC[C@@H]2/C(=C\[C@H](O)C=C(C)C)C(=O)OC[C@@H]12 [ASTEROLAURIN E] |  | > 40 µM | 36% | 24% | 
C=C1C[C@@H](O)[C@@H](O)/C(C)=C\C[C@@H]2C([C@@H](OC(C)=O)[C@H](C=C(C)C)OC(C)=O)=CO[C@H](OC(C)=O)[C@@H]12 [ASTEROLAURIN B] |  | > 40 µM | 30% | 31% | 
C=C1C[C@@H](OC(C)=O)/C=C(\C)CC[C@@H]2/C(=C\C=C\C(C)(C)O)CO[C@H](O)[C@@H]12 [ASTEROLAURIN D] | 18.7 µM | > 40 µM | 68% | 56% | 23.6 µM
C=C1C[C@@H](O)[C@@H](O)C(=C)CC[C@@H]2C([C@@H](OC(C)=O)[C@H](C=C(C)C)OC(C)=O)=CO[C@H](OC(C)=O)[C@@H]12 [ASTEROLAURIN C] |  | > 40 µM | 39% | 22% | 
O=c1c(-c2ccc(O)cc2)coc2cc(O)cc(O)c12 [GENISTEIN] |  |  | 52% | 65% | 
